In brackets after ≈: the same amount, converted by molar mass.
Key:
Assay type in all cases: functional
[1] = tested on: Staphylococcus aureus; assay: Antimicrobial activity against Staphylococcus aureus after 24 hrs by broth microdilution method
In short: (§1)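 Broth microdilution following NCCLS M7-A4; ATCC strains and clinical isolates from a provincial hospital.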

[2] = tested on: Staphylococcus aureus; assay: Antimicrobial activity against methicillin-susceptible Staphylococcus aureus after 24 hrs by broth microdilution method; in short: as §1
[3] = tested on: Staphylococcus aureus; assay: Antimicrobial activity against methicillin-resistant Staphylococcus aureus after 24 hrs by broth microdilution method
In short: (§2)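 Broth microdilution following NCCLS M7-A4, using ATCC strains and clinical isolates from a provincial hospital.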

[4] = tested on: Staphylococcus epidermidis; assay: Antimicrobial activity against Staphylococcus epidermidis after 24 hrs by broth microdilution method; in short: as §1
[5] = tested on: Escherichia coli; assay: Antimicrobial activity against Escherichia coli isolate 1 after 24 hrs by broth microdilution method; conditions: isolate 1, 24 h; in short: as §1
[6] = tested on: Escherichia coli; assay: Antimicrobial activity against Escherichia coli isolate 2 after 24 hrs by broth microdilution method; conditions: isolate 2, 24 h; in short: as §1
[7] = tested on: Staphylococcus aureus; assay: Antimicrobial activity against Staphylococcus aureus OXFORD after 24 hrs by broth microdilution method; in short: as §2
[8] = tested on: Staphylococcus aureus; assay: Antimicrobial activity against Staphylococcus aureus WCUH29 after 24 hrs by broth microdilution method; conditions: WCUH29, 24 h; in short: as §1
[9] = tested on: Enterococcus faecalis; assay: Antimicrobial activity against Enterococcus faecalis Isolate 1 after 24 hrs by broth microdilution method; conditions: Isolate 1, 24 h; in short: as §1
[10] = tested on: Enterococcus faecium; assay: Antimicrobial activity against Enterococcus faecium X7501 after 24 hrs by broth microdilution method; conditions: X7501, 24 h; in short: as §1
[11] = tested on: Haemophilus influenzae; assay: Antimicrobial activity against Haemophilus influenzae Q1 after 24 hrs by broth microdilution method; conditions: Q1, 24 h; in short: as §1
[12] = tested on: Haemophilus influenzae; assay: Antimicrobial activity against Haemophilus influenzae H128 after 24 hrs by broth microdilution method; conditions: H128, 24 h; in short: as §1
[13] = tested on: Haemophilus influenzae; assay: Antimicrobial activity against AcrA-deficient Haemophilus influenzae H128 after 24 hrs by broth microdilution method; conditions: H128, 24 h; in short: as §1
[14] = tested on: Moraxella catarrhalis; assay: Antimicrobial activity against Moraxella catarrhalis 1502 after 24 hrs by broth microdilution method; conditions: Moraxella catarrhalis, 1502, 24 h; in short: as §1
[15] = tested on: Streptococcus pneumoniae; assay: Antimicrobial activity against Streptococcus pneumoniae 1629 after 24 hrs by broth microdilution method; conditions: Streptococcus pneumoniae, 1629, 24 h; in short: as §1
[16] = tested on: Streptococcus pneumoniae; assay: Antimicrobial activity against Streptococcus pneumoniae N1387 after 24 hrs by broth microdilution method; conditions: N1387, 24 h; in short: as §1
[17] = tested on: Streptococcus pneumoniae; assay: Antimicrobial activity against Streptococcus pneumoniae ERY2 after 24 hrs by broth microdilution method; conditions: ERY2, 24 h; in short: as §1
[18] = tested on: Escherichia coli; assay: Antimicrobial activity against Escherichia coli isolate 3 after 24 hrs by broth microdilution method; conditions: isolate 3, 24 h; in short: as §1
[19] = tested on: Streptococcus pyogenes; assay: Antimicrobial activity against Streptococcus pyogenes 1307006P after 24 hrs by broth microdilution method; in short: as §1
[20] = tested on: Streptococcus pyogenes; assay: Antimicrobial activity against Streptococcus pyogenes 1308007P after 24 hrs by broth microdilution method; in short: as §1
[21] = tested on: Staphylococcus epidermidis; assay: Antimicrobial activity against methicillin-resistant Staphylococcus epidermidis after 24 hrs by broth microdilution method; in short: as §2
[22] = tested on: Staphylococcus epidermidis; assay: Antimicrobial activity against methicillin-susceptible Staphylococcus epidermidis after 24 hrs by broth microdilution method; in short: as §1
[23] = tested on: Enterococcus faecalis; assay: Antimicrobial activity against Enterococcus faecalis after 24 hrs by broth microdilution method; in short: as §1
[24] = tested on: Moraxella catarrhalis; assay: Antimicrobial activity against Moraxella catarrhalis after 24 hrs by broth microdilution method; in short: as §1
[25] = tested on: Streptococcus pneumoniae; assay: Antimicrobial activity against penicillin-resistant Streptococcus pneumoniae after 24 hrs by broth microdilution method; in short: as §2

| Compound | MIC [1] [µg/mL] | MIC [2] [µg/mL] | MIC [3] [µg/mL] | MIC [4] [µg/mL] | MIC [5] [µg/mL] | MIC [6] [µg/mL] | other results |
| --- | --- | --- | --- | --- | --- | --- | --- |
| CCCC[C@H](CN(O)C=O)C(=O)N1CC=C[C@H]1C(=O)Nc1nnc(C(F)(F)F)s1 | 32 (≈ 73.5 µM) | 16 (≈ 36.7 µM) | 8 (≈ 18.4 µM) | 16 (≈ 36.7 µM) | > 64 | > 64 |  |
| C=C1C[C@@H](C(=O)N2CCOCC2)N(C(=O)[C@H](CCCC)CN(O)C=O)C1 | 4 (≈ 10.9 µM) | 64 (≈ 174 µM) | 4 (≈ 10.9 µM) | 8 (≈ 21.8 µM) | > 64 | > 64 |  |
| C=C1C[C@@H](C(=O)Nc2ccccc2)N(C(=O)[C@H](CCCC)CN(O)C=O)C1 | 1 (≈ 2.68 µM) | 4 (≈ 10.7 µM) | 0.5 (≈ 1.34 µM) | 1 (≈ 2.68 µM) | 64 (≈ 171 µM) | > 64 |  |
| C=C1C[C@@H](C(=O)Nc2ccc(F)cc2)N(C(=O)[C@H](CCCC)CN(O)C=O)C1 | 0.5 (≈ 1.28 µM) | 2 (≈ 5.11 µM) | 0.25 (≈ 0.639 µM) | 0.5 (≈ 1.28 µM) | 64 (≈ 163 µM) | 64 (≈ 163 µM) |  |
| C=C1C[C@@H](C(=O)Nc2ccc(F)cn2)N(C(=O)[C@H](CCCC)CN(O)C=O)C1 | 0.5 (≈ 1.27 µM) | 1 (≈ 2.55 µM) | 0.125 (≈ 0.319 µM) | 0.25 (≈ 0.637 µM) | 32 (≈ 81.5 µM) | > 64 | MIC [7]: 4 µg/mL (≈ 10.2 µM); MIC [8]: 0.5 µg/mL (≈ 1.27 µM); MIC [9]: 32 µg/mL (≈ 81.5 µM); MIC [10]: 4 µg/mL (≈ 10.2 µM); MIC [11]: 16 µg/mL (≈ 40.8 µM); MIC [12]: 16 µg/mL (≈ 40.8 µM); MIC [13]: 0.5 µg/mL (≈ 1.27 µM); MIC [14]: 0.25 µg/mL (≈ 0.637 µM); MIC [15]: 16 µg/mL (≈ 40.8 µM); MIC [16]: 4 µg/mL (≈ 10.2 µM); MIC [17]: 8 µg/mL (≈ 20.4 µM); MIC [18]: > 64 µg/mL; MIC [19]: 4 µg/mL (≈ 10.2 µM); MIC [20]: 4 µg/mL (≈ 10.2 µM) |
| C=C1C[C@@H](C(=O)Nc2ccc(F)c[n+]2[O-])N(C(=O)[C@H](CCCC)CN(O)C=O)C1 | 1 (≈ 2.45 µM) | 4 (≈ 9.79 µM) | 0.5 (≈ 1.22 µM) | 1 (≈ 2.45 µM) | > 64 | > 64 |  |
| O=CN(O)C[C@@H](CC1CCCC1)C(=O)N1CC=C[C@H]1C(=O)Nc1ccccc1 | 4 (≈ 10.4 µM) | 4 (≈ 10.4 µM) | 1 (≈ 2.59 µM) | 0.5 (≈ 1.3 µM) | 32 (≈ 83 µM) | 32 (≈ 83 µM) | MIC [7]: 1 µg/mL (≈ 2.59 µM); MIC [8]: 0.125 µg/mL (≈ 0.324 µM); MIC [9]: > 64 µg/mL; MIC [10]: 1 µg/mL (≈ 2.59 µM); MIC [11]: 2 µg/mL (≈ 5.19 µM); MIC [12]: 2 µg/mL (≈ 5.19 µM); MIC [13]: ≤ 0.06 µg/mL; MIC [14]: ≤ 0.06 µg/mL; MIC [15]: 2 µg/mL (≈ 5.19 µM); MIC [16]: 0.5 µg/mL (≈ 1.3 µM); MIC [17]: 1 µg/mL (≈ 2.59 µM); MIC [18]: 64 µg/mL (≈ 166 µM); MIC [19]: 0.25 µg/mL (≈ 0.649 µM); MIC [20]: 0.5 µg/mL (≈ 1.3 µM) |
| O=CN(O)C[C@@H](CC1CCCC1)C(=O)N1CC=C[C@H]1C(=O)Nc1ccc(F)cc1 | 0.25 (≈ 0.62 µM) | 0.5 (≈ 1.24 µM) | 0.25 (≈ 0.62 µM) | 1 (≈ 2.48 µM) | 32 (≈ 79.3 µM) | 64 (≈ 159 µM) | MIC [7]: 1 µg/mL (≈ 2.48 µM); MIC [8]: 0.125 µg/mL (≈ 0.31 µM); MIC [9]: 2 µg/mL (≈ 4.96 µM); MIC [10]: 1 µg/mL (≈ 2.48 µM); MIC [11]: 2 µg/mL (≈ 4.96 µM); MIC [12]: 2 µg/mL (≈ 4.96 µM); MIC [13]: ≤ 0.06 µg/mL; MIC [14]: ≤ 0.06 µg/mL; MIC [15]: 1 µg/mL (≈ 2.48 µM); MIC [16]: 0.5 µg/mL (≈ 1.24 µM); MIC [17]: 1 µg/mL (≈ 2.48 µM); MIC [18]: 32 µg/mL (≈ 79.3 µM); MIC [19]: 0.25 µg/mL (≈ 0.62 µM); MIC [20]: 0.25 µg/mL (≈ 0.62 µM) |
| O=CN(O)C[C@@H](CC1CCCC1)C(=O)N1CC=C[C@H]1C(=O)Nc1ccc(F)cn1 | 0.25 (≈ 0.618 µM) | 0.5 (≈ 1.24 µM) | 0.125 (≈ 0.309 µM) | 0.125 (≈ 0.309 µM) | 32 (≈ 79.1 µM) | 16 (≈ 39.6 µM) |  |
| CCCC[C@H](CN(O)C=O)C(=O)N1C[C@@H](F)C[C@H]1C(=O)Nc1ncc(C)s1 | 8 (≈ 20 µM) | 8 (≈ 20 µM) | 8 (≈ 20 µM) |  |  |  | MIC [21]: 8 µg/mL (≈ 20 µM); MIC [22]: 4 µg/mL (≈ 9.99 µM); MIC [23]: > 16 µg/mL; MIC [24]: 0.25 µg/mL (≈ 0.624 µM); MIC [25]: 0.06 µg/mL (≈ 0.15 µM) |
| CCCC[C@H](CN(O)C=O)C(=O)N1C[C@@H](F)C[C@H]1C(=O)Nc1ccc(F)c[n+]1[O-] | 4 (≈ 9.65 µM) | 4 (≈ 9.65 µM) | 4 (≈ 9.65 µM) |  |  |  | MIC [21]: 16 µg/mL (≈ 38.6 µM); MIC [22]: 4 µg/mL (≈ 9.65 µM); MIC [23]: > 16 µg/mL; MIC [24]: 0.25 µg/mL (≈ 0.603 µM); MIC [25]: 0.06 µg/mL (≈ 0.145 µM) |
